Measured values reported in ChEMBL document CHEMBL4411293, “Development of alkyl glycerone phosphate synthase inhibitors: Structure-activity relationship and effects on ether lipids and epithelial-mesenchymal transition in cancer cells” (Eur J Med Chem, 2019).
Calls of active or inactive are those of the source. No cut-off for these calls is given here.

How the values were obtained:
[1] = target: Alkyldihydroxyacetonephosphate synthase, peroxisomal (Homo sapiens) (UniProt O00116); test: Binding affinity to AGPS (unknown origin) assessed as change in melting temperature at 180 uM by ThermoFAD assay
In short: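 ThermoFAD: 5 µM Cavia porcellus AGPS with 180 µM compound in 50 mM HEPES pH 7.5, 50 mM NaCl, 5% glycerol; heated 25–70 °C, FAD fluorescence read every 0.2 °C (excitation 485 nm) to give unfolding temperature shift; triplicate, SD within ±0.5 °C.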

[2] = Antimigratory activity in human 231MFP cells at 500 uM after 8 hrs by transwell assay relative to control; format: functional
PC-3 [3] = test: Modulation of epithelial-mesenchymal transition in human PC3 cells assessed as upregulation of E-cadherin mRNA expression at 50 to 100 uM after 24 hrs by qRT-PCR analysis; format: functional, cell-based
In short: (§1)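 PC-3 and MDA-MB-231 cells in DMEM/10% FBS treated 24 h at 50 and 100 µM, DMSO vehicle as control; E-cadherin, Snail and MMP2 transcripts quantified by RT-PCR; mean of at least four independent experiments.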

MDA-MB-231 [4] = test: Modulation of epithelial-mesenchymal transition in human MDA-MB-231 cells assessed as upregulation of E-cadherin mRNA expression at 50 to 100 uM after 24 hrs by qRT-PCR analysis; format: functional, cell-based; in short: as §1
PC-3 [5] = test: Modulation of epithelial-mesenchymal transition in human PC3 cells assessed as down regulation of snail mRNA expression at 50 to 100 uM after 24 hrs by qRT-PCR analysis; format: functional, cell-based; in short: as §1
MDA-MB-231 [6] = test: Modulation of epithelial-mesenchymal transition in human MDA-MB-231 cells assessed as down regulation of snail mRNA expression at 50 to 100 uM after 24 hrs by qRT-PCR analysis; format: functional, cell-based; in short: as §1
PC-3 [7] = test: Modulation of epithelial-mesenchymal transition in human PC3 cells assessed as down regulation of MMP2 mRNA expression at 50 to 100 uM after 24 hrs by qRT-PCR analysis; format: functional, cell-based; in short: as §1
MDA-MB-231 [8] = test: Modulation of epithelial-mesenchymal transition in human MDA-MB-231 cells assessed as down regulation of MMP2 mRNA expression at 50 to 100 uM after 24 hrs by qRT-PCR analysis; format: functional, cell-based; in short: as §1
[9] = Reduction in cell survival in human 231MFP cells; format: functional
[10] = Reduction in cell migration rate in human 231MFP cells; format: functional; design: scale not given: the % may be the effect or the level left
[11] = Down regulation of phospholipids in human 231MFP cells at 500 uM after 24 hrs by LC-MS/MS analysis relative to control; format: functional
In short: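 231MFP cells kept serum-free 24 h, then treated 24 h at 500 µM versus DMSO; lipids extracted in chloroform/methanol/PBS (2:1:1) with C12:0 dodecylglycerol and pentadecanoic acid internal standards; reverse-phase C5 LC, ESI triple-quadrupole MS/MS with SRM quantitation; mean ± SD.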

[12] = Antimigratory activity in human 231MFP cells at 500 uM after 6 hrs by transwell assay relative to control; format: functional
In short: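 Transwell chambers coated with collagen; 231MFP cells preincubated with compound or DMSO vehicle before seeding into serum-free migration assay; migration rate read after 6 h versus vehicle control; mean ± SD, n = 3–4 per group.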

[13] = Cytotoxicity against human 231MFP cells assessed as cell survival at 500 uM after 24 hrs by MTS assay relative to control; format: cell-based; conditions: read-out: Activity
In short: (§2)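 231MFP cells preincubated with compound (500 µM) or DMSO, then seeded into serum-free survival assay; survival read after 24 and 48 h relative to matched DMSO controls.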

[14] = Cytotoxicity against human 231MFP cells assessed as cell survival at 500 uM after 48 hrs by MTS assay relative to control; format: cell-based; conditions: read-out: Activity; in short: as §2
[15] = Cytotoxicity against human MeT-5A cells at 100 uM after 24 hrs by MTS assay; format: cell-based
In short: (§3)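 Cells seeded at 20x10^3 per well; compound added 24 h later at 50, 100 or 250 µM; after further 24 h MTS reagent added and absorbance read at 490 nm; PC-3 and MDA-MB-231 in DMEM, MeT5A in M199, each with 10% FBS, 37 °C, 5% CO2; three independent experiments, 8 measurements total, mean ± SEM.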

[16] = Cytotoxicity against human MeT-5A cells at 250 uM after 24 hrs by MTS assay; format: cell-based; in short: as §3
[17] = target: Alkyldihydroxyacetonephosphate synthase, peroxisomal (Homo sapiens) (UniProt O00116); test: Inhibition of AGPS (unknown origin) using palmitoyl-DHAP as substrate in presence of [1-14C]hexadecanol by radioactivity based enzymatic assay
PC-3 [18] = test: Antiproliferative activity against human PC3 cells at 100 uM after 24 hrs by MTS assay; format: functional, cell-based; in short: as §3
MDA-MB-231 [19] = test: Antiproliferative activity against human MDA-MB-231 cells at 100 uM after 24 hrs by MTS assay; format: functional, cell-based; in short: as §3
PC-3 [20] = test: Antiproliferative activity against human PC3 cells at 250 uM after 24 hrs by MTS assay; format: functional, cell-based; in short: as §3
MDA-MB-231 [21] = test: Antiproliferative activity against human MDA-MB-231 cells at 250 uM after 24 hrs by MTS assay; format: functional, cell-based; in short: as §3
MDA-MB-231 [22] = test: Modulation of epithelial-mesenchymal transition in human MDA-MB-231 cells transfected with AGPS-siRNA assessed as upregulation of E-cadherin mRNA expression at 100 uM after 24 hrs by qRT-PCR analysis; format: functional, cell-based
In short: (§4)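 MDA-MB-231 cells transfected with AGPS siRNAs (100 pmol total, RNAiMAX) or scramble; 24 h later given compound at 100 µM final or DMSO without detaching, harvested 24 h after that; AGPS, E-cadherin, Snail and MMP2 transcripts by RT-PCR; mean of five independent experiments.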

MDA-MB-231 [23] = test: Modulation of epithelial-mesenchymal transition in human MDA-MB-231 cells transfected with AGPS-siRNA assessed as down regulation of snail mRNA expression at 100 uM after 24 hrs by qRT-PCR analysis; format: functional, cell-based; in short: as §4
MDA-MB-231 [24] = test: Modulation of epithelial-mesenchymal transition in human MDA-MB-231 cells transfected with AGPS-siRNA assessed as down regulation of MMP2 mRNA expression at 100 uM after 24 hrs by qRT-PCR analysis; format: functional, cell-based; in short: as §4

Alkyldihydroxyacetonephosphate synthase, peroxisomal (Homo sapiens), sequence (O00116 whole entry): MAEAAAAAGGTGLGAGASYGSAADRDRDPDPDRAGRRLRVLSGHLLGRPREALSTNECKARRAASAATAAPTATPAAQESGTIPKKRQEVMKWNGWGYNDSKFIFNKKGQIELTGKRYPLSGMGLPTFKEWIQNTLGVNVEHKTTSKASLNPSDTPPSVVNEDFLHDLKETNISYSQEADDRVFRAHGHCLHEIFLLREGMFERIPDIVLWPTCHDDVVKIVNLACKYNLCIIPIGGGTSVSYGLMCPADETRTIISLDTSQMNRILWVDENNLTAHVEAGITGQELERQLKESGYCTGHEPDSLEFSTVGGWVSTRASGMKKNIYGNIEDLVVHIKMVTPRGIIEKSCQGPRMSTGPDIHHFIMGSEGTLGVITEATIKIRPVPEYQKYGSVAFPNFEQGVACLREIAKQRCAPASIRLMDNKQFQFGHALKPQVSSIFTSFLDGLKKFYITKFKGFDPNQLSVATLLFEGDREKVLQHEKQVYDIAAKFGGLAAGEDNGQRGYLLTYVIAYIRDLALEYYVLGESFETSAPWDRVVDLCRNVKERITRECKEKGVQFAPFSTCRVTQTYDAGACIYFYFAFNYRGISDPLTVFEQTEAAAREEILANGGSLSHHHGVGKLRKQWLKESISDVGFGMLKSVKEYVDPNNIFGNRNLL

C/C(=C\c1ccccc1F)C(=O)NCc1ccc2[nH]c(=O)[nH]c2c1
ΔTm [1]: 2 °C

CC(Cc1ccccc1F)C(=O)NCc1ccc2[nH]c(=O)[nH]c2c1 (stereo unspecified)
ΔTm [1]: 3 °C

CC(CC(=O)NCc1ccc2[nH]c(=O)[nH]c2c1)c1cccc(F)c1 (stereo unspecified)
ΔTm [1]: 3 °C

O=C(CCc1ccccc1F)NCc1ccc2[nH]c(=O)[nH]c2c1
ΔTm [1]: 0 °C

O=C(/C=C/c1ccccc1F)NCc1ccc2[nH]c(=O)[nH]c2c1
ΔTm [1]: 0 °C

CC(CC(=O)NCc1ccc2[nH]c(=O)[nH]c2c1)c1ccccc1 (stereo unspecified)
ΔTm [1]: 1.5 °C

CC(CC(=O)NCc1ccc2[nH]c(=O)[nH]c2c1)c1ccc(F)cc1 (stereo unspecified)
ΔTm [1]: 4 °C

C/C(=C\C(=O)NCc1ccc2[nH]c(=O)[nH]c2c1)c1ccccc1F
ΔTm [1]: 0 °C

CC(CC(=O)NCc1ccc2[nH]c(=O)[nH]c2c1)c1ccccc1F (stereo unspecified)
ΔTm [1]: 3.5 °C | Activity [2]: 48% | Activity (PC-3 [3]): Active | Activity (MDA-MB-231 [4]): Active | Activity (PC-3 [5]): Active | Activity (MDA-MB-231 [6]): Active | Activity (PC-3 [7]): Active | Activity (MDA-MB-231 [8]): Active | Activity [9]: 50% | Activity [10]: 48%

CC(CC(=O)NCc1ccc2[nH]c(=O)[nH]c2c1)c1ccccc1Cl (stereo unspecified)
ΔTm [1]: 3.5 °C

CC(CC(=O)NCc1ccc2[nH]c(=O)[nH]c2c1)c1c(F)cccc1F (stereo in doubt; 2i) [listing 1 of 2 here]
Activity [11]: 50 - 70% | Activity [12]: 78% | viability at 24 h, 500 µM [13]: 44% | viability at 48 h, 500 µM [14]: 57% | Activity [15]: Non-Toxic | Activity [16]: Non-Toxic

CC(C(=O)NCc1ccc2[nH]c(=O)[nH]c2c1)c1c(F)cccc1F (stereo unspecified)
ΔTm [1]: 1 °C | inhibition [17]: inactive

CC(CC(=O)NCc1ccc2[nH]c(=O)[nH]c2c1)c1c(F)cccc1F (stereo in doubt; 2i) [listing 2 of 2 here]
ΔTm [1]: 5 °C | inhibition [17]: Active | Activity (PC-3 [18]): inactive | Activity (MDA-MB-231 [19]): inactive | Activity (PC-3 [20]): Active | Activity (MDA-MB-231 [21]): Active | Activity (PC-3 [3]): Active | Activity (MDA-MB-231 [4]): Active | Activity (PC-3 [5]): Active | Activity (MDA-MB-231 [6]): Active | Activity (PC-3 [7]): Active | Activity (MDA-MB-231 [8]): Active | Activity (MDA-MB-231 [22]): Active | Activity (MDA-MB-231 [23]): Active | Activity (MDA-MB-231 [24]): Active

CC(CC(=O)NCc1ccc2[nH]c(=O)[nH]c2c1)c1ccc(F)cc1F (stereo unspecified)
ΔTm [1]: 3.5 °C

CCC(CC(=O)NCc1ccc2[nH]c(=O)[nH]c2c1)c1ccccc1F (stereo unspecified)
ΔTm [1]: 1 °C

CC(CC(=O)NCc1ccc2[nH]c(=O)[nH]c2c1)c1c(F)cccc1F (single isomer, unassigned; (+))
ΔTm [1]: 6 °C

Cc1ccccc1C(C)CC(=O)NCc1ccc2[nH]c(=O)[nH]c2c1 (stereo unspecified)
ΔTm [1]: 3 °C

O=C(CC(c1ccccc1)c1ccccc1F)NCc1ccc2[nH]c(=O)[nH]c2c1 (stereo unspecified)
ΔTm [1]: 0 °C | inhibition [17]: inactive

C[C@H](CC(=O)NCc1ccc2[nH]c(=O)[nH]c2c1)c1c(F)cccc1F
ΔTm [1]: 3 °C

CC(CC(=O)Nc1ccc2[nH]c(=O)[nH]c2c1)c1c(F)cccc1F (stereo unspecified)
ΔTm [1]: 0 °C

CC(CC(=O)NCc1ccc2[nH]c(=O)[nH]c2c1)c1ccccc1Br (stereo unspecified)
ΔTm [1]: 3.5 °C

CC(CC(=O)NCc1ccc2ncc(=O)[nH]c2c1)c1c(F)cccc1F (stereo unspecified)
ΔTm [1]: 0 °C

COc1ccccc1C(C)CC(=O)NCc1ccc2[nH]c(=O)[nH]c2c1 (stereo unspecified)
ΔTm [1]: 0 °C

CC(CC(=O)NCc1ccc2[nH]cnc2c1)c1c(F)cccc1F (stereo unspecified)
ΔTm [1]: 0 °C | inhibition [17]: inactive | Activity (PC-3 [3]): inactive | Activity (MDA-MB-231 [4]): inactive | Activity (PC-3 [5]): inactive | Activity (MDA-MB-231 [6]): inactive | Activity (PC-3 [7]): inactive | Activity (MDA-MB-231 [8]): inactive
